Experimental data from article PMC10798254 (Indian Journal of Nuclear Medicine : IJNM : The Official …, 2023).

Experiments:
B16F10 cells = assay: Cell binding; type: cell-based; details: plateau after 30 minutes
melanoma tumor (B16F10) = assay: In-vivo biodistribution; set-up: species or system C57BL6 mice; details: mouse
[1] = tested on: mCRPC with liver metastases; assay: [177Lu]Lu-PSMA-617 in mCRPC with liver metastases; type: in vivo, patients
carcinoma prostate = assay: Detection of metastatic disease in carcinoma prostate, PET-CT; type: in vivo, patients; details: for detection rate, lymph nodes: 50 patients, head-to-head; for detection rate, skeletal metastases / detection rate, soft tissue metastases: in vivo
[2] = Biodistribution and dosimetry of 177Lu-DOTA-rituximab; type: in vivo, patients
Method in brief: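 22 patients received a diagnostic administration, mean 288.6 MBq. Blood clearance, organ residence times and effective half-life were derived. Whole-body and organ (liver, spleen, kidneys, bone marrow) absorbed doses were expressed per MBq using OLINDA/EXM v2.1.1.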

[3] = tested on: metastatic prostate cancer; assay: 99mTc-PSMA SPECT/CT vs 68Ga-PSMA PET/CT lesion detection; type: in vivo, patients
Method in brief: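 61 male patients with metastatic prostate cancer (mean age 67 ± 7.82 years) received i.v. 99mTc-PSMA, mean 12.82 ± 1.15 mCi. Anterior and posterior whole-body images were taken at 2.0 and 4.0 h on a dual-head gamma camera (matrix 256×1024, 12 cm/min). Lesion counts were compared against 68Ga-PSMA.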

Glioblastoma multiforme = assay: [64Cu]CuCl2 PET in glioblastoma multiforme; type: in vivo, patients
[4] = tested on: estrogen receptor-positive (ER+) tumors; assay: Tumor localization of 99mTc-; type: in vivo
BIRADS-V breast lesions = assay: 99mTc-MDM scintimammography; type: in vivo, patients
Method in brief: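 For labelling, 15–20 mCi sodium pertechnetate was added to the kit vial and made up to 1.5 ml with 0.9% NaCl. It was incubated 15–20 min, then 0.22 µm filtered. 15–20 mCi was injected i.v. under the gamma camera. Spot views (anterior/posterior and lateral prone) were taken at 10, 60 and 180 min, and uptake mean and SD calculated at each time.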

[5] = tested on: metastatic pheochromocytoma and paraganglioma; assay: I-131 MIBG therapy of metastatic pheochromocytoma and paraganglioma; type: in vivo, patients
medullary thyroid cancer = assay: 131I-mIBG therapy of medullary thyroid cancer; type: in vivo, patients
Method in brief: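 131I-mIBG given as dose-adjusted intravenous infusions in 100 ml 0.9% sodium chloride by syringe pump over 3 hours, at 30.5 to 120 mCi per dose. Twenty-three therapy doses in total, 1–4 per patient.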

## [^177Lu]Lu-DOTA-Bevacizumab
B16F10 cells
  binding in cells: Approximately 32 ± 3%
Melanoma tumor (B16F10)
  accumulation in tumor: 8.2 ± 2.7 % ID/g

## [^177Lu]Lu-PSMA-617
[1]; 2/18 patients
  Grade 3 anemia: 11.1%
[1]; 4/14 patients
  ORR: 28.6%
[1]; 4/16 patients, median cumulative 11.1 GBq over 1-7 cycles
  best PSA-RR (PSA decline of ≥50%): 25%
[1]; 95% CI: 11.5-14.5
  median OS: 13.0 months

## O=C([O-])CN(CCN(CC(=O)[O-])Cc1cc(CCC(=O)NCCCCCC(=O)NCCCC[C@H](NC(=O)N[C@@H](CCC(=O)O)C(=O)O)C(=O)O)ccc1[O-])Cc1cc(CCC(=O)O)ccc1[O-].[68Ga+3].[OH3+] [^68Ga-PSMA-11]
Carcinoma prostate
  detection rate, lymph nodes: 99%
  detection rate, skeletal metastases: 99%
  detection rate, soft tissue metastases: 85.4%

## ^177Lu-DOTA-rituximab
[2]; 22 patients
  effective half-life: 104.5 ± 22 h
[2]; OLINDA/EXM
  mean WB radiation absorbed dose: 0.208 ± 0.03 mGy/MBq
[2]; in vivo
  mean WB effective dose: 0.196 ± 0.05 mGy/MBq
  mean radiation absorbed dose, bone marrow: 0.136 ± 0.02
  mean radiation absorbed dose, kidneys: 1.01 ± 0.42 mGy/MBq
  mean radiation absorbed dose, liver: 0.613 ± 0.21 mGy/MBq
  mean radiation absorbed dose, spleen: 1.68 ± 2 mGy/MBq

## O=C([O-])CN(CCN(CC(=O)[O-])Cc1cc(CCC(=O)NCCCCCC(=O)NCCCC[C@H](NC(=O)N[C@@H](CCC(=O)O)C(=O)O)C(=O)O)ccc1[O-])Cc1cc(CCC(=O)O)ccc1[O-].[68Ga+3].[OH3+] [^68Ga-PSMA]
[3]; 61 patients
  pelvic lesions detected: 341 lesions
[3]; in vivo
  extra pelvic distant metastatic lesions detected: 237 lesions
  total lesions detected: 578 lesions

## [64Cu+2].[Cl-].[Cl-] [^64CuCl2, 64-copper chloride]
Carcinoma prostate
  detection rate, lymph nodes: 79%
  detection rate, skeletal metastases: 77.3%
  detection rate, soft tissue metastases: 80.6%
Glioblastoma multiforme; first imaging, 2 patients
  SUVmax: 1.12
Glioblastoma multiforme; in vivo
  tolerability: well-tolerated

## CC12CCC3c4ccc(O)cc4CCC3C1CCC2(O)c1cn(CCNC(=O)CN(CCN(CCN(CC(=O)O)CC(=O)NCCn2cc(C3(O)CCC4C5CCc6cc(O)ccc6C5CCC43C)nn2)CC(=O)O)CC(=O)O)nn1 (stereo not drawn) [^99mTc[(EST)2DT], 5,8-bis(carboxymethyl)-13-(4-(3,17-dihydroxy-13-methyl-7,8,9,11,12,13,14,15,16,17-decahydro-6H-cyclopenta[α]phenanthren-17-yl)-1H-1,2,3-triazol-1-yl)-2-(2-(2-(4-(3,17-dihydroxy-13-methyl-7,8,9,11,12,13,14,15,16,17-decahydro-6H-cyclopenta[α]phenanthren-17-yl)-1H-1,2,3-triazol-1-yl)ethylamino)-2-oxoethyl)-10-oxo-2,5,8,11-tetraazatridecane-1-carboxylic acid, metal not drawn]
[4]; at 2.0 hours
  T/M ratio: 1.11 ± 0.34
[4]; in vivo
  increase in tumor localization: fivefold

## DTPA-bis-methionine [^99mTc-MDM]
BIRADS-V breast lesions; Prone Lateral, 10min
  mean Tu:Bkg ratio: 1.89 ± 0.578
BIRADS-V breast lesions; Prone Lateral, 1hr
  mean Tu:Bkg ratio: 1.95 ± 0.717
BIRADS-V breast lesions; Prone Lateral, 3hrs
  mean Tu:Bkg ratio: 2.059 ± 0.728
BIRADS-V breast lesions; anterior view, 10min
  mean Tu:Bkg ratio: 2.606 ± 0.601
BIRADS-V breast lesions; anterior view, 3hrs
  mean Tu:Bkg ratio: 3.04 ± 1.114

## N=C(N)NCc1cccc([131I])c1 [I-131 MIBG, Metaiodobenzylguanidine]
[5]; 20 patients
  immediate side effect post therapy: only one patient experienced severe vomiting
[5]; in vivo
  patients with symptomatic relief: 70%
  progressive disease: 9/20
[5]; ~100mCi i.v. per therapy
  partial response: 11/20
Medullary thyroid cancer; 30.5 to 120 mCi per dose, 1-4 doses
  calcitonin levels remained stable: 8/13
Medullary thyroid cancer; in vivo
  calcitonin levels progressed: 5/13
  regression on repeat mIBG scans: 3/12
  side effects: no reported side effects

## [^90Y]Y-CHX-A”-DTPA-Bevacizumab
B16F10 cells
  binding in cells: Approximately 32 ± 3%
Melanoma tumor (B16F10)
  accumulation in tumor: 8.2 ± 2.7 % ID/g
